From PMC6018888 (Drug Design, Development and Therapy, 2018)

Columns and labels:
[1] = Verinurad urinary pharmacokinetics; type: in vivo, human; conditions: for CLR0–24 / fe0–24: Japanese subjects, geometric mean (95% CI)
[2] = system: urinary excretion of uric acid; assay: Pharmacodynamics: urinary uric acid excretion; type: in vivo, human; conditions: for CLUR0–24 / FEUA0–24: mean (95% CI)
Procedure, shortened: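 Total-catch urine was collected at 6- or 12-h intervals from predose to 72 h after dosing on days 1 (fasted ≥10 h, no food 4 h postdose) and 12, and to 24 h on day 6 (fed). Urine uric acid, urine creatinine and serum creatinine were measured. CLUR0–24 = urinary uric acid amount ÷ urate AUC0–24. FEUA0–24 = CLUR0–24 ÷ creatinine clearance × 100.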

[3] = 2.5 mg single dose, fasted, day 1
[4] = 5 mg once daily multiple doses, fed, day 12
[5] = 5 mg single dose, fasted, day 1
[6] = 10 mg once daily multiple doses, fed, day 12
[7] = 10 mg single dose, fasted, day 1
[8] = 15 mg once daily multiple doses, fed, day 12
[9] = 15 mg single dose, fasted, day 1
[10] = Japanese subjects, 2.5 mg multiple dose, fed
[11] = Japanese subjects, 2.5 mg single dose, fasted
[12] = Japanese subjects, 2.5 mg single dose, fed
[13] = Japanese subjects, 5 mg multiple dose, fed
[14] = Japanese subjects, 5 mg single dose, fasted
[15] = Japanese subjects, 5 mg single dose, fed
[16] = Japanese subjects, 10 mg multiple dose, fed
[17] = Japanese subjects, 10 mg single dose, fasted
[18] = Japanese subjects, 10 mg single dose, fed
[19] = Japanese subjects, 15 mg multiple dose, fed
[20] = Japanese subjects, 15 mg single dose, fasted
[21] = Japanese subjects, 15 mg single dose, fed
[22] = Non-Asian subjects, 10 mg multiple dose, fed
[23] = Non-Asian subjects, 10 mg single dose, fasted

CC(C)(Sc1ccncc1-c1ccc(C#N)c2ccccc12)C(=O)O [verinurad]
CLR0–24 [1, 3]: 16.1 (9.41–27.6) mL/min | fe0–24 [1, 3]: 0.896 (0.620–1.29) % | CLR0–24 ([1]; 2.5 mg single dose, fed, day 6): 15.7 (9.54–25.8) mL/min | fe0–24 ([1]; 2.5 mg single dose, fed, day 6): 1.27 (0.659–2.47) % | CLR0–24 [1, 4]: 17.0 (11.8–24.5) mL/min | fe0–24 [1, 4]: 1.65 (0.959–2.84) % | CLR0–24 [1, 5]: 16.4 (11.3–23.7) mL/min | fe0–24 [1, 5]: 0.640 (0.279–1.47) % | CLR0–24 ([1]; 5 mg single dose, fed, day 6): 15.1 (11.8–19.3) mL/min | fe0–24 ([1]; 5 mg single dose, fed, day 6): 1.09 (0.730–1.64) % | CLR0–24 [1, 6]: 17.0 (9.43–25.4) mL/min | fe0–24 [1, 6]: 1.77 (1.38–2.25) % | CLR0–24 [1, 7]: 13.1 (10.1–16.9) mL/min | fe0–24 [1, 7]: 0.733 (0.558–0.964) % | fe0–24 ([1]; 10 mg single dose, fed, day 6): 1.63 (1.24–2.16) % | CLR0–24 [1, 8]: 16.0 (8.22–31.3) mL/min | fe0–24 [1, 8]: 1.83 (1.23–2.73) % | CLR0–24 [1, 9]: 9.30 (5.46–15.9) mL/min | fe0–24 [1, 9]: 0.788 (0.424–1.45) % | CLR0–24 ([1]; 15 mg single dose, fed, day 6): 12.0 (6.06–23.7) mL/min | fe0–24 ([1]; 15 mg single dose, fed, day 6): 1.14 (0.907–1.45) % | renal clearance GMR, Japanese vs non-Asian ([1]; multiple dosing, 90% CI 79.7–126): 100% | fraction of drug excreted in urine GMR, Japanese vs non-Asian ([1]; multiple dosing, 90% CI 98.7–153): 123% | renal clearance GMR, Japanese vs non-Asian ([1]; single dose, fasted, 90% CI 53.7–91.4): 70.0% | fraction of drug excreted in urine GMR, Japanese vs non-Asian ([1]; single dose, fasted, 90% CI 70.9–124): 93.7% | renal clearance GMR, Japanese vs non-Asian ([1]; single dose, fed, 90% CI 65.0–101): 80.9% | fraction of drug excreted in urine GMR, Japanese vs non-Asian ([1]; single dose, fed, 90% CI 107–191): 143% | CLUR0–24 [2, 10]: 12.2 (10.3–14.2) mL/min | FEUA0–24 [2, 10]: 7.57 (6.74–8.41) % | CLUR0–24 [2, 11]: 7.82 (6.90–8.74) mL/min | FEUA0–24 [2, 11]: 7.72 (6.01–9.43) % | CLUR0–24 [2, 12]: 11.4 (9.74–13.0) mL/min | FEUA0–24 [2, 12]: 7.75 (6.80–8.70) % | percent change from baseline in AeUR, 0–6 hour interval ([2]; Japanese subjects, 2.5 mg, day 1 (fasted)): 18% | percent change from baseline in AeUR, 0–6 hour interval ([2]; Japanese subjects, 2.5 mg, day 6 (fed)): 62% | percent change from baseline in AeUR, 0–6 hour interval ([2]; Japanese subjects, 2.5 mg, day 12 (steady-state, fed)): −17% | CLUR0–24 [2, 13]: 13.7 (9.35–18.1) mL/min | FEUA0–24 [2, 13]: 14.5 (9.93–19.1) % | CLUR0–24 [2, 14]: 10.9 (8.88–12.9) mL/min | FEUA0–24 [2, 14]: 9.05 (7.20–10.9) % | CLUR0–24 [2, 15]: 16.0 (11.7–20.3) mL/min | FEUA0–24 [2, 15]: 11.2 (7.42–14.9) % | percent change from baseline in AeUR, 0–6 hour interval ([2]; Japanese subjects, 5 mg, day 1 (fasted)): 59% | percent change from baseline in AeUR, 0–6 hour interval ([2]; Japanese subjects, 5 mg, day 6 (fed)): 114% | percent change from baseline in AeUR, 0–6 hour interval ([2]; Japanese subjects, 5 mg, day 12 (steady-state, fed)): −35% | CLUR0–24 [2, 16]: 19.7 (16.7–22.7) mL/min | FEUA0–24 [2, 16]: 13.7 (10.8–16.6) % | CLUR0–24 [2, 17]: 14.3 (10.7–17.9) mL/min | FEUA0–24 [2, 17]: 10.8 (7.87–13.6) % | CLUR0–24 [2, 18]: 16.0 (9.88–22.1) mL/min | FEUA0–24 [2, 18]: 20.5 (11.3–29.6) % | percent change from baseline in AeUR, 0–6 hour interval ([2]; Japanese subjects, 10 mg, day 1 (fasted)): 114% | percent change from baseline in AeUR, 0–6 hour interval ([2]; Japanese subjects, 10 mg, day 6 (fed)): 131% | percent change from baseline in AeUR, 0–6 hour interval ([2]; Japanese subjects, 10 mg, day 12 (steady-state, fed)): −33% | CLUR0–24 [2, 19]: 23.9 (14.9–32.9) mL/min | FEUA0–24 [2, 19]: 16.0 (10.7–21.2) % | CLUR0–24 [2, 20]: 15.0 (6.40–23.6) mL/min | FEUA0–24 [2, 20]: 14.5 (7.08–22.0) % | CLUR0–24 [2, 21]: 12.1 (4.04–20.2) mL/min | FEUA0–24 [2, 21]: 9.61 (2.96–16.3) % | percent change from baseline in AeUR, 0–6 hour interval ([2]; Japanese subjects, 15 mg, day 1 (fasted)): 77% | percent change from baseline in AeUR, 0–6 hour interval ([2]; Japanese subjects, 15 mg, day 6 (fed)): 49% | percent change from baseline in AeUR, 0–6 hour interval ([2]; Japanese subjects, 15 mg, day 12 (steady-state, fed)): 6% | CLUR0–24 [2, 22]: 20.6 (13.7–27.4) mL/min | FEUA0–24 [2, 22]: 13.2 (8.45–17.9) % | CLUR0–24 [2, 23]: 15.3 (7.35–23.3) mL/min | FEUA0–24 [2, 23]: 10.4 (4.84–16.0) %
